Values after ≈ are worked out from the molar mass of the structure shown.
How the values were obtained:
[1] = system: Burkholderia cenocepacia; assay: Antimicrobial activity against Burkholderia cenocepacia 5007902 expressing beta-lactamase PenB4; assay type: functional
How it was run: (§1)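 MICs measured by broth microdilution and by Etest on clinical B. cenocepacia isolates grown for 18 h in Trypticase soy broth (30°C and 37°C). Susceptibility was read against CLSI guidelines.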

[2] = system: Escherichia coli; assay: Antimicrobial activity against Escherichia coli TOP10 harboring beta-lactamase PenB1; assay type: functional
How it was run: (§2)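 MICs by broth microdilution and Etest, interpreted per CLSI guidelines. Strains tested were host E. coli TOP10, and TOP10 carrying pBcSau13 (pBK-CMV vector, kanamycin-resistant) holding a Sau3AI fragment of B. cenocepacia 212 DNA that encodes PenB1.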

[3] = system: Escherichia coli; assay: Antimicrobial activity against Escherichia coli TOP10; assay type: functional; how it was run: as §2
[4] = system: Burkholderia cenocepacia; assay: Antimicrobial activity against Burkholderia cenocepacia 212 expressing beta-lactamase PenB3; assay type: functional; how it was run: as §1
[5] = system: Burkholderia cenocepacia; assay: Antimicrobial activity against Burkholderia cenocepacia 07-34 expressing beta-lactamase PenB1; assay type: functional; how it was run: as §1
[6] = system: Burkholderia cenocepacia; assay: Antimicrobial activity against Burkholderia cenocepacia 09-54 expressing beta-lactamase PenB2; assay type: functional; how it was run: as §1
[7] = system: Burkholderia cenocepacia; assay: Antimicrobial activity against Burkholderia cenocepacia 212 expressing beta-lactamase PenB3 in presence of 4 ug/ml beta-lactamase inhibitor Tazobactam; assay type: functional
How it was run: (§3)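 Isolates were cultured for 18 h in Trypticase soy broth (30°C and 37°C), then tested by microdilution and Etest. […] MICs were interpreted using CLSI guidelines.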

[8] = system: Escherichia coli; assay: Antimicrobial activity against Escherichia coli TOP10 in presence of 4 ug/ml beta-lactamase inhibitor Tazobactam; assay type: functional
How it was run: (§4)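 E. coli TOP10 host, either plain or carrying the pBK-CMV clone pBcSau13 with the B. cenocepacia 212 insert. MICs by broth microdilution and Etest, read against CLSI guidelines.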

[9] = system: Escherichia coli; assay: Antimicrobial activity against Escherichia coli TOP10 harboring beta-lactamase PenB1 in presence of 4 ug/ml beta-lactamase inhibitor Tazobactam; assay type: functional; how it was run: as §4
[10] = system: Burkholderia cenocepacia; assay: Antimicrobial activity against Burkholderia cenocepacia 09-54 expressing beta-lactamase PenB2 in presence of 4 ug/ml beta-lactamase inhibitor Tazobactam; assay type: functional; how it was run: as §3
[11] = system: Burkholderia cenocepacia; assay: Antimicrobial activity against Burkholderia cenocepacia 07-34 expressing beta-lactamase PenB in presence of 4 ug/ml beta-lactamase inhibitor Tazobactam; assay type: functional; how it was run: as §3
[12] = system: Burkholderia cenocepacia; assay: Antimicrobial activity against Burkholderia cenocepacia 5007902 expressing beta-lactamase PenB4 in presence of 4 ug/ml beta-lactamase inhibitor Tazobactam; assay type: functional; how it was run: as §3
[13] = substrate: CO/N=C(\C(=O)N[C@@H]1C(=O)N2C(C(=O)O)=C(COC(C)=O)CS[C@H]12)c1csc(N)n1; conditions: Burkholderia cenocepacia; 07-34
[14] = substrate: CC(=O)OCC1=C(C(=O)O)N2C(=O)[C@@H](NC(=O)Cc3cccs3)[C@H]2SC1; conditions: Burkholderia cenocepacia; 07-34
[15] = substrate: CO/N=C(\C(=O)N[C@@H]1C(=O)N2C(C(=O)O)=C(COC(N)=O)CS[C@H]12)c1ccco1; conditions: Burkholderia cenocepacia; 07-34
[16] = substrate: CC1(C)S[C@@H]2[C@H](NC(=O)Cc3ccccc3)C(=O)N2[C@H]1C(=O)O; conditions: Burkholderia cenocepacia; 07-34
[17] = substrate: C[C@H]1[C@H](NC(=O)/C(=N\OC(C)(C)C(=O)O)c2csc(N)n2)C(=O)N1S(=O)(=O)O; conditions: Burkholderia cenocepacia; 07-34
[18] = substrate: C[C@@H](O)[C@H]1C(=O)N2C(C(=O)O)=C(SCCNC=N)C[C@H]12; conditions: Burkholderia cenocepacia; 07-34
[19] = substrate: CC1(C)S[C@@H]2[C@H](NC(=O)[C@H](N)c3ccccc3)C(=O)N2[C@H]1C(=O)O; conditions: Burkholderia cenocepacia; 07-34
[20] = substrate: C[C@@H](O)[C@H]1C(=O)N2C(C(=O)O)=C(S[C@@H]3CN[C@H](C(=O)N(C)C)C3)[C@H](C)[C@H]12; conditions: Burkholderia cenocepacia; 07-34
[21] = substrate: CO/N=C(\C(=O)N[C@@H]1C(=O)N2C(C(=O)[O-])=C(C[N+]3(C)CCCC3)CS[C@H]12)c1csc(N)n1; conditions: Burkholderia cenocepacia; 07-34
[22] = substrate: CCN1CCN(C(=O)N[C@@H](C(=O)N[C@@H]2C(=O)N3[C@@H]2SC(C)(C)[C@@H]3C(=O)O)c2ccccc2)C(=O)C1=O; conditions: Burkholderia cenocepacia; 07-34
[23] = substrate: CC1(C)S[C@@H]2[C@H](NC(=O)[C@H](C(=O)O)c3ccsc3)C(=O)N2[C@H]1C(=O)O; conditions: Burkholderia cenocepacia; 07-34
[24] = substrate: CC(C)(O/N=C(\C(=O)N[C@@H]1C(=O)N2C(C(=O)[O-])=C(C[n+]3ccccc3)CS[C@H]12)c1csc(N)n1)C(=O)O; conditions: Burkholderia cenocepacia; 07-34
[25] = substrate: CO/N=C(\C(=O)N[C@@H]1C(=O)N2C(C(=O)O)=C(COC(C)=O)CS[C@H]12)c1csc(N)n1; conditions: Burkholderia cenocepacia; 07-34; remark: listed apart in the source
[26] = substrate: CC(=O)OCC1=C(C(=O)O)N2C(=O)[C@@H](NC(=O)Cc3cccs3)[C@H]2SC1; conditions: Burkholderia cenocepacia; 07-34; remark: listed apart in the source
[27] = substrate: CO/N=C(\C(=O)N[C@@H]1C(=O)N2C(C(=O)O)=C(COC(N)=O)CS[C@H]12)c1ccco1; conditions: Burkholderia cenocepacia; 07-34; remark: listed apart in the source
[28] = substrate: CC1(C)S[C@@H]2[C@H](NC(=O)Cc3ccccc3)C(=O)N2[C@H]1C(=O)O; conditions: Burkholderia cenocepacia; 07-34; remark: listed apart in the source
[29] = substrate: C[C@H]1[C@H](NC(=O)/C(=N\OC(C)(C)C(=O)O)c2csc(N)n2)C(=O)N1S(=O)(=O)O; conditions: Burkholderia cenocepacia; 07-34; remark: listed apart in the source
[30] = substrate: C[C@@H](O)[C@H]1C(=O)N2C(C(=O)O)=C(SCCNC=N)C[C@H]12; conditions: Burkholderia cenocepacia; 07-34; remark: listed apart in the source
[31] = substrate: CC1(C)S[C@@H]2[C@H](NC(=O)[C@H](N)c3ccccc3)C(=O)N2[C@H]1C(=O)O; conditions: Burkholderia cenocepacia; 07-34; remark: listed apart in the source
[32] = substrate: C[C@@H](O)[C@H]1C(=O)N2C(C(=O)O)=C(S[C@@H]3CN[C@H](C(=O)N(C)C)C3)[C@H](C)[C@H]12; conditions: Burkholderia cenocepacia; 07-34; remark: listed apart in the source
[33] = substrate: CO/N=C(\C(=O)N[C@@H]1C(=O)N2C(C(=O)[O-])=C(C[N+]3(C)CCCC3)CS[C@H]12)c1csc(N)n1; conditions: Burkholderia cenocepacia; 07-34; remark: listed apart in the source
[34] = substrate: CCN1CCN(C(=O)N[C@@H](C(=O)N[C@@H]2C(=O)N3[C@@H]2SC(C)(C)[C@@H]3C(=O)O)c2ccccc2)C(=O)C1=O; conditions: Burkholderia cenocepacia; 07-34; remark: listed apart in the source
[35] = substrate: CC1(C)S[C@@H]2[C@H](NC(=O)[C@H](C(=O)O)c3ccsc3)C(=O)N2[C@H]1C(=O)O; conditions: Burkholderia cenocepacia; 07-34; remark: listed apart in the source
[36] = substrate: CC(C)(O/N=C(\C(=O)N[C@@H]1C(=O)N2C(C(=O)[O-])=C(C[n+]3ccccc3)CS[C@H]12)c1csc(N)n1)C(=O)O; conditions: Burkholderia cenocepacia; 07-34; remark: listed apart in the source

In the case of `CC(C)(O/N=C(\C(=O)N[C@@H]1C(=O)N2C(C(=O)[O-])=C(C[n+]3ccccc3)CS[C@H]12)c1csc(N)n1)C(=O)O` [CEFTAZIDIME], the MIC [1] is reported as 0.25 µg/mL (≈ 0.457 µM), the MIC [2] is reported as 1 µg/mL (≈ 1.83 µM) and the MIC [3] is reported as 0.5 µg/mL (≈ 0.915 µM). The MIC [4] was 16 µg/mL (≈ 29.3 µM), the MIC [5] was 4 µg/mL (≈ 7.32 µM) and the MIC [6] was 32 µg/mL (≈ 58.5 µM).

With `CO/N=C(\C(=O)N[C@@H]1C(=O)N2C(C(=O)O)=C(COC(N)=O)CS[C@H]12)c1ccco1` [CEFUROXIME] the MIC [1] was 32 µg/mL (≈ 75.4 µM), the MIC [2] was 16 µg/mL (≈ 37.7 µM) and the MIC [3] was 8 µg/mL (≈ 18.9 µM). The MIC [4] was 512 µg/mL (≈ 1210 µM), the MIC [5] was 16 µg/mL (≈ 37.7 µM) and the MIC [6] was 512 µg/mL (≈ 1210 µM).

With `C[C@@H](O)[C@H]1C(=O)N2C(C(=O)O)=C(SCCNC=N)C[C@H]12` [IMIPENEM ANHYDROUS] the MIC [1] was 8 µg/mL (≈ 26.7 µM), the MIC [2] was 0.5 µg/mL (≈ 1.67 µM) and the MIC [4] was 16 µg/mL (≈ 53.4 µM). It also gave an MIC [5] of 8 µg/mL (≈ 26.7 µM) and an MIC [6] of 16 µg/mL (≈ 53.4 µM).

Molecule `CCN1CCN(C(=O)N[C@@H](C(=O)N[C@@H]2C(=O)N3[C@@H]2SC(C)(C)[C@@H]3C(=O)O)c2ccccc2)C(=O)C1=O` [PIPERACILLIN] has an MIC [1] of 4 µg/mL (≈ 7.73 µM), an MIC [7] of 128 µg/mL and an MIC [8] of 2 µg/mL. The MIC [9] was 4 µg/mL, the MIC [10] was 256 µg/mL and the MIC [2] was 8 µg/mL (≈ 15.5 µM). For the same molecule, the MIC [3] was 2 µg/mL (≈ 3.86 µM), the MIC [4] was 128 µg/mL (≈ 247 µM) and the MIC [11] was 4 µg/mL. The MIC [5] was 4 µg/mL (≈ 7.73 µM), the MIC [6] was 512 µg/mL (≈ 989 µM) and the MIC [12] was 4 µg/mL.

Molecule `CC1(C)S[C@@H]2[C@H](NC(=O)[C@H](C(=O)O)c3ccsc3)C(=O)N2[C@H]1C(=O)O` [TICARCILLIN] has an MIC [1] of 512 µg/mL (≈ 1330 µM), an MIC [2] of 512 µg/mL (≈ 1330 µM) and an MIC [3] of 4 µg/mL (≈ 10.4 µM). It also gave an MIC [4] of 512 µg/mL (≈ 1330 µM), an MIC [5] of 512 µg/mL (≈ 1330 µM) and an MIC [6] of 512 µg/mL (≈ 1330 µM).

B1: PenB class A beta-lactamase (Burkholderia cenocepacia), B8R6A5 (protein)
chain: MTYSSKRRTLLLAAATAPLVLTATACASRQAAAPDPATAAAAAAADAMAPAAAAATLADLERDAGGRLGVCAIDTASGRVIEHRAGERFPFCSTFKAMLSAAVLAQSVERPGLLQQRVKYTKADLVNYSPVSEKHVGAGMTVAALCEATIQYSDNSAANLLMKLIGGPSAVTAYARSIGDDAFRLDRWETELNTALPGDPRDTTTPAAMAASIRVLTLGDALPAAQRAQLVAWLRGNKVGDKRIRAGVPAGWTVGDKTGTGDYGTTNDAGVIWPTSRAPIVLAVYYTQTRADARAKDDVIASVARIVAQTFG
B1 gave a kcat/Km [13] of 0.13 µM⁻¹ s⁻¹, a kcat/Km [14] of 3 µM⁻¹ s⁻¹ and a kcat/Km [15] of 2.1 µM⁻¹ s⁻¹. It also gave a kcat/Km [16] of 5.2 µM⁻¹ s⁻¹, a kcat/Km [17] of 10 µM⁻¹ s⁻¹ and a kcat/Km [18] of 2 µM⁻¹ s⁻¹. For the same molecule, the kcat/Km [19] was 0.7 µM⁻¹ s⁻¹, the kcat/Km [20] was 0.0005 µM⁻¹ s⁻¹ and the kcat/Km [21] was 10 µM⁻¹ s⁻¹. The kcat/Km [22] was 0.5 µM⁻¹ s⁻¹, the kcat/Km [23] was 0.25 µM⁻¹ s⁻¹ and the kcat/Km [24] was 0.5 µM⁻¹ s⁻¹. The Km [25] was 150 µM, the kcat [25] was 20 s⁻¹ and the Km [26] was 100 µM. For the same molecule, the kcat [26] was 300 s⁻¹, the Km [27] was 80 µM and the kcat [27] was 170 s⁻¹. It also gave a Km [28] of 25 µM, a kcat [28] of 130 s⁻¹ and a Km [29] of 2500 µM. For the same molecule, the kcat [29] was 30 s⁻¹, the Km [30] was 60 µM and the kcat [30] was 0.1 s⁻¹. For the same molecule, the Km [31] was 100 µM, the kcat [31] was 70 s⁻¹ and the Km [32] was 2500 µM. The kcat [32] was 1 s⁻¹, the Km [33] was 1000 µM and the kcat [33] was 10 s⁻¹. The Km [34] was 10 µM, the kcat [34] was 5 s⁻¹ and the Km [35] was 60 µM. It also gave a kcat [35] of 15 s⁻¹, a Km [36] of 3000 µM and a kcat [36] of 1.5 s⁻¹.

— ChEMBL document CHEMBL1629643, “Naturally occurring Class A ss-lactamases from the Burkholderia cepacia complex” (Antimicrob Agents Chemother, 2009)
